Results on two compounds are retold here after ChEMBL document CHEMBL5661981 (PLoS One, 2011).

Calls of active or inactive are those of the source. The calls are words filed in the database; no cut-off is given here.

For data set [1], the system named is SK-OV-3. Briefly: Antitumor activity against human SK-OV-3 cells over expressing ErbB2 xenografted in nude mouse assessed as reduction in growth at 50 mg/kg, po administered twice daily for 28 days. It is filed as functional, organism-based. The note with it: time 28.0 day.
Data set [2] relates to Calu-3. Briefly: Antitumor activity against human Calu-3 cells over expressing ErbB2 xenografted in nude mouse assessed as reduction in growth at 50 mg/kg, po administered twice daily for 28 days. It is filed as functional, organism-based. The note with it: time 28.0 day. A general note: In xenograft studies the graft and the host belong to different species.
Data set [3] deals with A549. In words: Antitumor activity against human A549 cells xenografted in nude mouse assessed as reduction in growth at 25 to 100 mg/kg, po administered twice daily for 32 days. It counts as functional, organism-based. The note with it: dose 25-100 mg/kg, time 32.0 day.
Data set [4] deals with Calu-3. Briefly: Antitumor activity against human Calu-3 cells over expressing ErbB2 xenografted in nude mouse assessed as reduction in growth at 25 to 100 mg/kg, po administered twice daily for 21 days. It counts as functional, organism-based. The note with it: dose 25-100 mg/kg, time 21.0 day.
Data set [5] relates to Epidermal growth factor receptor (Homo sapiens), P00533 [L858R,T790M]. The note with it: NIH3T3, dose 1-100 nM, time 6.0 hrs.
Sequence of Epidermal growth factor receptor (Homo sapiens), P00533 [L858R,T790M] (P00533 whole entry T790M/L858R, looked up): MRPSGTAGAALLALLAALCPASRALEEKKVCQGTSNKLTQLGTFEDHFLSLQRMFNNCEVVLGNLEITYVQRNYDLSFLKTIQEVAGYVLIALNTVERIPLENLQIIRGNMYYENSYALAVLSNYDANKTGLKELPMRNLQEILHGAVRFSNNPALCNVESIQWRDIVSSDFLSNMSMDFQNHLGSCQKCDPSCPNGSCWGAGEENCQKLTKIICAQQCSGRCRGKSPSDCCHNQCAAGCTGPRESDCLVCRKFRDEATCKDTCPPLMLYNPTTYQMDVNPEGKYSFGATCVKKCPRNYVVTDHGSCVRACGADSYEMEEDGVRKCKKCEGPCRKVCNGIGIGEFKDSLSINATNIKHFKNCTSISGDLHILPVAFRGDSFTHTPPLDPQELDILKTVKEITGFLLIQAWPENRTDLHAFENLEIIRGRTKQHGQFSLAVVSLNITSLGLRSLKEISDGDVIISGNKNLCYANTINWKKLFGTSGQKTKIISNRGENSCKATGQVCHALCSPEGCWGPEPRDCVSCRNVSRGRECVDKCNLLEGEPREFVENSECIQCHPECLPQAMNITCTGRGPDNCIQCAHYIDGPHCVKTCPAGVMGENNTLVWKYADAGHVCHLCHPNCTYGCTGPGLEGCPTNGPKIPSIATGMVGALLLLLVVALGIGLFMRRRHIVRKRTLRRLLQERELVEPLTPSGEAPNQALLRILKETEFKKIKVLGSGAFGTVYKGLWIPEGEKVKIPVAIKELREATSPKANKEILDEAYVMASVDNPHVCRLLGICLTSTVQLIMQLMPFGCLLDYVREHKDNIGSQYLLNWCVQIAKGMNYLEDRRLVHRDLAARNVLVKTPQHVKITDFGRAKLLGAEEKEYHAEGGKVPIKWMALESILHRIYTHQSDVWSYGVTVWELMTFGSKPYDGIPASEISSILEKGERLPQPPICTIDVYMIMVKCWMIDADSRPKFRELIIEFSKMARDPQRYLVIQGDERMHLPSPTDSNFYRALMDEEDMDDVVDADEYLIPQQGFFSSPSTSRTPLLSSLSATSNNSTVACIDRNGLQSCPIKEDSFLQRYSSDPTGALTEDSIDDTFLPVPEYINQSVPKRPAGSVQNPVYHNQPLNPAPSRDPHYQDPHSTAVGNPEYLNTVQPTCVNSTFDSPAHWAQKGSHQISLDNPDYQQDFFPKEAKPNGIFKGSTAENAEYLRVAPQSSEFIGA
The subject of data set [6] is SK-OV-3. Briefly: Antiproliferative activity against human SK-OV-3 cells assessed as decrease in number of colony formation at 0.1 to 5 uM after 1 to 2 weeks by microscope analysis. It counts as functional, cell-based. The note with it: dose 0.1-5 µM, time 1-2 weeks. A digest of the protocol: (§1)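 Cells at 8000/mL exposed to drug in 1 mL 0.3% basal medium Eagle's agar with 10% FBS; kept 2 weeks at 37°C, 5% CO2. Average colony number counted and colonies photographed; mean of triplicate samples, SE bars, Student's test.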

Data set [7] is described as follows: Toxicity in FVB-2/Nneu transgenic mouse breast cancer model assessed as decrease in body weight at 25 to 100 mg/kg, po administered twice daily for 21 days relative to control. It is filed as organism-based. The note with it: in vivo, 504 h, dose 25-100 mg/kg, time 21 day. The arrangement: scale not given: the % may be the effect or the level left.
In data set [8] the test system is Epidermal growth factor receptor (Homo sapiens), P00533 [L858R,T790M]. The note with it: NCI-H1975, dose 10-100 nM, time 4.25 hrs.
Data set [9] concerns Mus musculus. In words: In vivo inhibition of EGFR phosphorylation in human SK-OV-3 cells over expressing ErbB2 xenografted in nude mouse at 100 mg/kg, po measured after 2 to 24 hrs by Western blot analysis. It is filed as functional, organism-based. The note with it: time lower 2.0 hrs, time upper […]. A digest of the protocol: (§2)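 Nude mice bearing established SK-OV-3 tumors (~200 mm3) given a single 100 mg/kg dose; tumor extracts collected at indicated times and EGFR and ErbB2 phosphorylation assessed by immunoblotting.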

The subject of data set [10] is Mus musculus. In words: In vivo inhibition of ErbB2 phosphorylation in human SK-OV-3 cells over expressing ErbB2 xenografted in nude mouse at 100 mg/kg, po measured after 2 to 24 hrs by Western blot analysis. It is filed as functional, organism-based. The note with it: time lower 2.0 hrs, time upper […]. A digest of the protocol: as §2
Data set [11] concerns SK-OV-3. In words: Antiproliferative activity against human SK-OV-3 cells assessed as reduction in cell viability after 72 hrs by SRB assay. It counts as functional, cell-based. The note with it: SK-OV-3, 72 h. A digest of the protocol:
(§3)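 Cell lines from ATCC; exposed to indicated concentrations for 72 h and growth read by sulforhodamine B (SRB) assay; IC50 values derived.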
On the technique in general: In SRB staining, fixed cells bind dye roughly in proportion to their protein.

Data set [12] concerns SK-OV-3. In words: Antitumor activity against human SK-OV-3 cells over expressing ErbB2 xenografted in nude mouse assessed as reduction in growth at 25 to 100 mg/kg, po administered twice daily for 28 days. It is filed as functional, organism-based. The note with it: dose 25-100 mg/kg, time 28.0 day.
Data set [13] has as its system SK-OV-3. Briefly: Antiproliferative activity against human SK-OV-3 cells transfected with EGFR siRNA assessed as reduction in cell viability at 1.25 to 6.25 uM after 72 hrs by SRB assay. It counts as functional, cell-based. The note with it: dose 1.25-6.25 µM. A digest of the protocol: (§4)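 SK-OV-3 cells transfected with siRNA (final 50 nmol/L; one ErbB2 pair, two independent EGFR pairs, plus control siRNA) using oligofectamine; drug added 48 h after transfection, growth measured by SRB. Three independent experiments; significance by t test.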

Data set [14] concerns Mus musculus. Briefly: Antitumor activity against FVB-2/Nneu transgenic mouse breast cancer model assessed as reduction in tumor growth at 25 to 100 mg/kg, po administered twice daily for 11 days relative to control. The note with it: dose 25-100 mg/kg, time 11 day. It counts as functional. The arrangement: scale not given: the % may be the effect or the level left.
For data set [15], the system named is HO-8910. Briefly: Antitumor activity against human HO-8910 cells xenografted in nude mouse assessed as reduction in growth at 25 to 100 mg/kg, po administered twice daily for 21 days. It counts as functional, organism-based. The note with it: dose 25-100 mg/kg, time 21.0 day.
The subject of data set [16] is MDA-MB-468. In words: Antiproliferative activity against human MDA-MB-468 cells assessed as reduction in cell viability after 72 hrs by SRB assay. The note with it: MDA-MB-468, 72 h. It counts as functional, cell-based. A digest of the protocol:
as §3

The subject of data set [17] is SK-OV-3. In words: Antitumor activity against human SK-OV-3 cells over expressing ErbB2 xenografted in nude mouse assessed as reduction in growth at 25 to 100 mg/kg, po administered twice daily for 7 days relative to control. It counts as functional. Also noted: scale not given: the % may be the effect or the level left. The note with it: dose 25-100 mg/kg, time 7 day.

Data set [18] relates to Epidermal growth factor receptor (Homo sapiens), P00533 [L858R,T790M]. The note with it: NCI-H1975, dose 10-100 nM, time 4.25 hrs. This is another data set of the same source.
Data set [19] relates to NCI-H1975. In words: Antiproliferative activity against human NCI-H1975 cells harboring EGFR T790M/L858R double mutant assessed as reduction in cell viability after 72 hrs by SRB assay. The note with it: dose 0.19-6.25 µM. It counts as functional, cell-based. A digest of the protocol:
as §3

Data set [20] has as its system A549. In words: Antiproliferative activity against human A549 cells assessed as decrease in number of colony formation at 0.1 to 5 uM after 1 to 2 weeks by microscope analysis. It counts as functional, cell-based. The note with it: dose 0.1-5 µM, time 1-2 weeks. A digest of the protocol: as §1
For data set [21], the system named is A549. In words: Antiproliferative activity against human A549 cells assessed as reduction in cell viability after 72 hrs by SRB assay. The note with it: A549, 72 h. It counts as functional, cell-based. A digest of the protocol: as §3
Data set [22] has as its system NCI-H23. Briefly: Antiproliferative activity against human NCI-H23 cells assessed as reduction in cell viability after 72 hrs by SRB assay. It is filed as functional, cell-based. The note with it: NCI-H23, 72 h. A digest of the protocol:
as §3

Data set [23] deals with SK-OV-3. In words: Antiproliferative activity against human SK-OV-3 cells transfected with ErbB2 siRNA assessed as reduction in cell viability at 1.25 to 6.25 uM after 72 hrs by SRB assay. It counts as functional, cell-based. The note with it: dose 1.25-6.25 µM. A digest of the protocol: as §4
Data set [24] deals with Mus musculus. In words: Antitumor activity against FVB-2/Nneu transgenic mouse breast cancer model assessed as reduction in tumor growth at 25 to 100 mg/kg, po administered twice daily for 21 days. It counts as functional, organism-based. The note with it: dose 25-100 mg/kg, time 21.0 day.
Data set [25] deals with Epidermal growth factor receptor (Homo sapiens), P00533 [L858R,T790M]. The note with it: NCI-H1975, dose 10-100 nM, time 4.25 hrs. This is another data set of the same source.
Data set [26] is described as follows: Toxicity in nude mouse xenografted with human SK-OV-3 cells over expressing ErbB2 assessed as effect on body weight at 25 to 100 mg/kg, po administered twice daily for 28 days. The note with it: in vivo, 672 h, dose 25-100 mg/kg, time 28 day. It is filed as organism-based.
Data set [27] deals with NIH3T3. In words: Antiproliferative activity against mouse NIH3T3 cells harboring EGFR T790M/L858R double mutant assessed as reduction in cell viability after 72 hrs by SRB assay. It is filed as functional, cell-based. The note with it: dose 0.19-6.25 µM. A digest of the protocol:
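Parental NIH3T3 and laboratory-built NIH3T3 overexpressing EGFR T790M/L858R treated with indicated concentrations for 72 h; viability by sulforhodamine B; IC50 from three independent experiments.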

`CS(=O)(=O)CCNCc1ccc(-c2ccc3ncnc(Nc4ccc(OCc5cccc(F)c5)c(Cl)c4)c3c2)o1`: the outcome in [1] and in data set [2] was Active.
`C=CC(=O)Nc1ccc2ncnc(Nc3ccc(OCc4cccc(F)c4)c(Cl)c3)c2c1` [ALLITINIB]: the outcome in [3], in data set [4], in [6], in [12], in data set [13] and in data set [15] was Active. The outcome in data set [20] and in data set [24] was Active. The inhibition result in data set [5], in data set [9] and in data set [10] was “Active” throughout. For the same compound, the Activity in data set [7] was less than 20%; in data set [14] it was approximately 100%; in data set [17], approximately 100%; in [26], “Non-Toxic”; in [27], “Dose-Dependent Effect”. Moreover, the inhibition entry in [8], in [18], in [19] and in data set [25] was “Dose-Dependent Effect” throughout. Also, the IC50 in [11], in data set [16], in [21] and in data set [22] was 6.2 µM throughout. The outcome in data set [23] was inactive.
